Data on 95 compounds can be found in PubChem BioAssay AID573 (SRMLSC, 2007).

Molecules are shown by their SMILES. The whole screen tested about 65,000 compounds, of which about 1,400 (2.2%) were called active. Shown is part of a subset that was picked to be rich in actives. Values without a mark were called inactive.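 How the source made its calls: active means growth inhibition at or above a cutoff equal to the mean over every tested compound plus 3 SD (cut at about 60% in these data); inactive means the rest.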

The assay in a line: growth inhibitors of E. coli tolC mutant, primary screen, strain BW25113 ΔtolC::kan, 384-well (AID 573). Particulars: OD615, active compounds read high, screened at 10 µM (by protocol). The method in brief: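 Doses: one dose of 10 µM final / Material: E. coli BW25113 ΔtolC::kan, tolC deletion mutant strain / Buffer or medium: LB with kanamycin 50 µg/mL / Evaluation: percent growth inhibition / Detection: optical density read at 615 nm / Incubation: 37 °C, 20 h exposure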
For the compound `Cc1cc(C)c(C#N)c(SCc2ccccc2C(=O)O)n1`, the growth inhibition was 8.75%. Consider `COc1c(Br)cc2c(C)c(C(=O)N3CCOCC3)oc2c1Br`, for which the growth inhibition is 0.15%. As for `c1nnc2c3c4c(sc3ncn12)CCC4`, the growth inhibition is -4.55%. Then `CCOc1ccccc1NC(=O)Nc1cc(OC)ccc1OC`, with -9.62%; and `COc1ccc2c3c(c(=O)oc2c1OCC(=O)C(C)(C)C)CCCC3`, with 10.7%.

In the case of `C=CCOc1nc2c(c(=O)n(C)c(=O)n2C)n1Cc1ccc(Cl)cc1Cl`, the growth inhibition was 12.2%. For the compound `CCOC(=O)C1CCN(C(=O)c2oc3ccc(S(=O)(=O)N4CCCCCC4)cc3c2C)CC1`, the growth inhibition was 77.3% (active). As for `N#Cc1nc(Cc2cccc3ccccc23)oc1NCc1ccc2c(c1)OCO2`, the growth inhibition was 57.4%. As to `CCCCCCn1c(SCC(=O)c2ccccc2)nc2c1c(=O)[nH]c(=O)n2C`, the growth inhibition is 14.9%. Then `O=C(Nc1nnc(-c2ccc(Cl)cc2)o1)c1ccccc1Br`, with 100% (active); and `O=c1c(-c2ccc3c(c2)OCCO3)c(C(F)(F)F)oc2cc(O)cc(O)c12`, with 11.4%.

`CCOCCc1c(O)nc(SCC(=O)NCc2ccco2)[nH]c1=O`: the growth inhibition was -0.82%. In the case of `CC(C)C(=O)N1CCN(c2nc(-c3ccccc3)c3c(c2C#N)CC(C)(C)OC3)CC1`, the growth inhibition was 4.78%.

For `COc1cc(C2C(C(=O)c3ccc(C)o3)=C(O)C(=O)N2CCc2ccccc2)ccc1O` (stereo not given), the growth inhibition was 5.33%.

On to `COc1ccc(CCNC(=O)c2ccco2)cc1`, for which the growth inhibition was -4.03%.

In the case of `O=C(CCCN1C(=O)CSc2ncccc21)N1CCN(c2cccc(C(F)(F)F)c2)CC1`, the growth inhibition is 17.9%. Regarding `COc1ccc(OC)c(CNC(=O)C2CCCN(c3nc4ccccc4o3)C2)c1` (stereo not given), the growth inhibition is 1.68%. On to `Clc1ccc(Nc2nc(-c3cccs3)cs2)nc1`, for which the growth inhibition was 81.1% (active). The figure for `COc1ccc(-n2c(SCC(=O)OC(C)C)nnc2-c2ccccn2)cc1` is 4.58%; for `C=CCSc1nc2c(c(=O)[nH]1)C(C(C)C)C(C#N)=C(N)O2` (stereo not given) it is 0.15%. As to `Cc1ccc(Cn2c(C)nc3c(c2=O)c2nc4ccccc4nc2n3Cc2ccco2)cc1`, the growth inhibition is 29.2%.

In the case of `O=C(NCc1ccco1)C1CCCN(S(=O)(=O)c2cccc3nonc23)C1` (stereo not given), the growth inhibition was -21.5%. As for `CCCOC(=O)C1=C(C)NC2=C(C(=O)C(C(=O)OC)C(C)C2)C1c1ccc(N(C)C)cc1` (stereo not given), the growth inhibition was 16%. Then `Cc1cc(NS(=O)(=O)c2ccccc2)no1`, with -26.8%; and `COc1ccc(-c2n[nH]c(C)c2-c2ccc(OC)c(OC)c2)c(O)c1`, with 38.4%; and `CCOC(=O)c1cc2sccc2n1Cc1ccc(C#N)cc1`, with 62.5% (active).

Take `CC(=O)c1cnc(Nc2nc(C)c3cc(C)ccc3n2)nc1C`: the growth inhibition was -6.16%. For the compound `N#Cc1nc(COc2ccc(Cl)cc2)oc1N1CCCC1`, the growth inhibition was 7.84%.

With `O=C(NCCCCO)C(F)(F)C(F)(F)C(F)(F)C(=O)NCCCCO`, the growth inhibition is -11%. Regarding `COc1ccccc1-c1c(C)nn2c(C)c(C(C)=O)cnc12`, the growth inhibition was 15.8%. `CCOc1ccc2nc(NCCNS(=O)(=O)c3ccccc3)c(C#N)cc2c1`: the growth inhibition is -0.48%. On to `COC(=O)CNS(=O)(=O)c1ccc(Cc2ccc(S(=O)(=O)NCC(=O)OC)cc2)cc1`, for which the growth inhibition was 69.7% (active). Then `O=C(CC1Oc2ccccc2NC1=O)NCCCN1CCN(Cc2ccccc2)CC1` (stereo not given), with -13.8%.

Take `COc1ccccc1N1CCN(C(=O)c2cc(-c3ccc(Br)cc3)on2)CC1`: the growth inhibition is 63.8% (active).

`COC(=O)c1ccc(NC(=O)CSc2nnc(CNc3ccc(OC)cc3)n2C)cc1`: the growth inhibition was 3.76%.

For `CC1(c2ccccc2Cl)NC(=O)N(CC(=O)NC(=O)NCc2ccco2)C1=O` (stereo not given), the growth inhibition is -3.76%. For `C=CCn1cnc2scc(-c3ccccc3)c2c1=O`, the growth inhibition is 6.35%.

Regarding `CCOC(=O)c1cc(-c2ccc(Cl)s2)nc2c1c(C)nn2C`, the growth inhibition was 8.55%. The figure for `COc1ccc(C2N=C(N)N=C(N)N2c2ccccc2)cc1OC` (stereo not given) is 4.96%; for `C=C(C)COc1ccc(-c2n[nH]c(C)c2-c2ccccc2)c(O)c1` it is 95.4% (active); for `CNC(=O)Nc1cc(C(C)(C)C)no1` it is -22.1%. As for `C=CCn1c(SCC(=O)Nc2nc3ccccc3s2)nnc1-c1ccccc1O`, the growth inhibition is 87.9% (active).

In the case of `O=C(CN1CCN(c2nc(-c3ccccc3)cs2)CC1)NCc1ccc2c(c1)OCO2`, the growth inhibition is 50%. With `Cc1noc(C)c1S(=O)(=O)N(CC(=O)NCc1ccc(Cl)cc1)c1ccc2c(c1)OCO2`, the growth inhibition was -5.56%.

For the compound `C=C(C)COc1ccc(-c2n[nH]c(C)c2-c2ccccc2OC)c(O)c1`, the growth inhibition was 88.4% (active). As to `CC(=O)N1C(=O)C2(Nc3ccccc3N2)c2ccccc21`, the growth inhibition was -14%. `C1=C(N2CCOCC2)/C(=C/c2nc3ccccc3[nH]2)CC1`: the growth inhibition is -16.7%. On to `CC1(N2CCOCC2)CC2(O)C(=[N+]1[O-])CCc1nonc12` (stereo not given), for which the growth inhibition is -7.92%. Then `Cc1ncc(CC(=O)n2cc(C(=O)c3cc(Cl)ccc3O)cn2)s1`, with 5.26%; and `CCN1CCN(C(=O)CN(C)S(=O)(=O)c2ccc(OC)cc2)CC1`, with 8.07%; and `COc1ccc(-c2nc(CS(=O)CC(=O)N3CCc4ccccc4C3)c(C)o2)cc1` (stereo not given), with 3.93%. `Cc1oc(-c2ccccc2F)nc1CS(=O)(=O)CC(=O)NCCCN(C)C1CCCCC1`: the growth inhibition was -1.97%. Then `CCCCN(C)C(=O)C1CCN(Cc2ccccn2)CC1`, with -9.54%. As for `c1ccc(CSc2nnc(-c3ccco3)n2Cc2ccccc2)cc1`, the growth inhibition is 100% (active). Turning to `Cc1cc(C(F)(F)F)c(C#N)c(SCC(=O)NC2CC2)n1`, the growth inhibition was 16.2%. The figure for `CC1CCCCN1S(=O)(=O)c1ccc(C(=O)Nc2nnc(-c3cccs3)o2)cc1` (stereo not given) is 99.1% (active).

`O=C(Nc1ccc(Cl)cn1)c1cnn2cccnc12`: the growth inhibition is -3.45%. For the compound `COc1cccc(N(CC(=O)NC2CCCC2)C(=O)Cn2nnc(-c3ccc(C)cc3)n2)c1`, the growth inhibition is -7.48%. In the case of `O=C(Nc1ccccc1F)C1C2C=CC3(O2)C1C(=O)N(c1cccnc1)C3C(=O)NC1CCCCC1` (stereo not given), the growth inhibition was -12.5%. Consider `Cc1cc2nc(-c3ccc(NC(=O)c4cccnc4)cc3)oc2cc1C`, for which the growth inhibition is 10.2%. Then `CCN(CC)C(=O)CSc1nnc(-c2cccc(OC)c2)o1`, with -2.54%; and `COc1ccc(N2CC(C)Cn3c2nc2c3c(=O)n(Cc3ccccc3F)c(=O)n2C)c(OC)c1` (stereo not given), with 13.4%. Consider `COc1cc(OC)cc(C(=O)Nc2ccc(-c3nc4ccccc4o3)c(O)c2)c1`, for which the growth inhibition was 19.7%.

In the case of `Cc1cc(C)c(C#N)c(SCS(=O)c2ccc(C(C)(C)C)cc2)n1` (stereo not given), the growth inhibition was 70.6% (active). Turning to `CC(C)c1ccc(N2CC(C(=O)Nc3nccs3)CC2=O)cc1` (stereo not given), the growth inhibition was 9.63%.

Consider `O=C(NCCCNCc1ccccc1)c1ccc(/C=N/O)nc1`, for which the growth inhibition was -12.5%.

With `N#Cc1nc(COc2ccc(-c3ccccc3)cc2)oc1NCc1cccnc1`, the growth inhibition was 88.7% (active). Turning to `CCOC(=O)c1sc(NC(=S)n2cc(C)cn2)c(C(=O)OCC)c1C`, the growth inhibition is 23.8%.

`CCCC(=O)N1c2ccccc2NC2=C(C(=O)CCC2)C1c1ccc(F)cc1` (stereo not given): the growth inhibition is 55.5%. For the compound `CCOc1cc(C)c(Cl)cc1S(=O)(=O)n1nnc2ccccc21`, the growth inhibition was 63.4% (active). The figure for `O=c1c(-c2ccccc2)coc2c(CN3CCOCC3)c(O)ccc12` is -9.34%. `CS(=O)(=O)NCc1ccc(C(=O)NCc2ccccc2)cc1`: the growth inhibition is -9.06%. Then `COc1ccc2nc(N3CCCC(O)C3)c(C#N)cc2c1` (stereo not given), with 5.39%; and `CCC(C)(C)n1nnnc1C(c1cccs1)N1CCN(Cc2ccccc2)CC1` (stereo not given), with 4.31%. In the case of `CCOC(=O)C1CCc2nc3ccccc3c(=O)n21` (stereo not given), the growth inhibition is -18.7%. As for `COc1ccc(N2C(=O)CC(N3CCC(C(N)=O)CC3)C2=O)cc1` (stereo not given), the growth inhibition was -10.9%. Take `CCCC(C(=O)N1CCOCC1)N1C(=O)C2C3C=CC(C3)C2C1=O` (stereo not given): the growth inhibition was -13.1%. On to `CC1=CC(C)(C)N(C(=O)CSc2nnc(-c3ccccc3)o2)c2ccc(C)cc21`, for which the growth inhibition was 65.4% (active). Regarding `Cc1oc(C)c(C(=O)NCCCC(=O)O)c1C(=O)NCCCC(=O)O`, the growth inhibition was -20.2%.

In the case of `c1csc(-c2nc(-c3ccncc3)no2)c1`, the growth inhibition was 1.08%. For the compound `Cc1cccc(C(=O)Nc2ccc(CC(=O)O)cc2)c1`, the growth inhibition was -16%. For the compound `Fc1ccccc1C(c1nnnn1Cc1ccc2c(c1)OCO2)N1CCN(Cc2ccccc2)CC1` (stereo not given), the growth inhibition was 20.4%. On to `CCOC(=O)C1C(=O)NC(N2CCN(c3ccccc3)CC2)=NC1c1ccco1` (stereo not given), for which the growth inhibition is -7.5%. As for `CCCc1nnc(NC(=O)CN2C(=O)c3ccccc3S2(=O)=O)s1`, the growth inhibition was -16.8%. Turning to `Cc1nc2nc(COc3ccccc3)[nH]n2c(=O)c1Cc1ccccc1`, the growth inhibition was 100% (active). `CCOc1ccccc1-n1c(SCC(=O)NCc2ccco2)nnc1-c1ccncc1`: the growth inhibition is -11.1%. The figure for `CCS(=O)(=O)n1nc(-c2ccc(OC)cc2)nc1SC` is 2.8%; for `COc1ccccc1N1CCN(C(=O)c2c(-c3c(Cl)cccc3Cl)noc2C)CC1` it is 23.5%. With `Clc1cccc(-c2nc3nc4ccccc4nc3n2Cc2ccco2)c1`, the growth inhibition is 68% (active). As to `Cc1nc(SC(C)C)[nH]c(=O)c1Cc1ccccc1`, the growth inhibition was 0%. On to `O=C(Nc1nc(-c2ccncc2)cs1)C1COc2ccccc2O1` (stereo not given), for which the growth inhibition is 36.7%. In the case of `COCc1cc(C)nc(SCC(=O)Nc2cccc(C)c2)c1C#N`, the growth inhibition is -0.31%.

For the compound `CC1(C)CC(=O)c2cc(OCC(=O)NCC3CCCO3)ccc2O1` (stereo not given), the growth inhibition is -5%.

Turning to `CC(=O)c1sc2nc(SCC(=O)N3CCCCC3)[nH]c(=O)c2c1C`, the growth inhibition was 8.81%. `Cc1cc(C)c(C#N)c(SCc2ccc3c(c2)OCO3)n1`: the growth inhibition is 62.3% (active).
